Measurements reported in ChEMBL document CHEMBL2375320, “Synthesis and antimicrobial activity of polyhalo isophthalonitrile derivatives” (2013).
≈ marks a conversion by molar mass, not a printed value. Calls of active or inactive are those of the source. No cut-off for these calls is given here.

Legend:
Format in all cases: functional
[1] = test system: Staphylococcus aureus; assay: Antibacterial activity against Staphylococcus aureus ATCC 6538 assessed as growth inhibition at 1000 ug/mL after 24 hrs by disk diffusion method; settings: for zone of inhibition at 1000 µg/mL: ATCC 6538, 24 h, read-out: IZ
[2] = test system: Pseudomonas aeruginosa; assay: Antibacterial activity against Pseudomonas aeruginosa ATCC 15442 assessed as growth inhibition at 1000 ug/mL after 24 hrs by disk diffusion method; settings: for zone of inhibition at 1000 µg/mL: ATCC 15442, 24 h, read-out: IZ
[3] = test system: Bacillus cereus; assay: Antibacterial activity against Bacillus cereus ATCC 14579 assessed as growth inhibition at 1000 ug/mL after 24 hrs by disk diffusion method; settings: for zone of inhibition at 1000 µg/mL: ATCC 14579, 24 h, read-out: IZ
[4] = test system: Escherichia coli; assay: Antibacterial activity against Escherichia coli ATCC 8099 assessed as growth inhibition at 1000 ug/mL after 24 hrs by disk diffusion method
[5] = test system: Bacillus cereus; assay: Antibacterial activity against Bacillus cereus ATCC 14579 assessed as growth inhibition after 24 hrs by microbroth dilution method; settings: ATCC 14579, 24 h
Procedure, shortened: (§1)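 Tube dilution: each compound or positive control (norfloxacin, fluconazole) prepared in DMSO at 11 concentrations from 0.98 to 1000 µg/mL. Inoculum and sterile water added to tubes each holding 1 mL of compound solution. Tubes incubated 24 h and inspected for turbidity. MIC is the lowest concentration with no visible growth. Run in triplicate.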

[6] = test system: Candida albicans; assay: Antifungal activity against Candida albicans ATCC 10231 assessed as growth inhibition after 24 hrs by microbroth dilution method; procedure, shortened: as §1
[7] = test system: Staphylococcus aureus; assay: Antibacterial activity against Staphylococcus aureus ATCC 6538 assessed as growth inhibition after 24 hrs by microbroth dilution method; settings: ATCC 6538, 24 h; procedure, shortened: as §1
[8] = test system: Candida albicans; assay: Antifungal activity against Candida albicans ATCC 10231 assessed as growth inhibition at 1000 ug/mL after 72 hrs by disk diffusion method; settings: for zone of inhibition at 1000 µg/mL: ATCC 10231, 72 h, read-out: IZ
Procedure, shortened: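 Candida grown and kept on Sabouraud glucose agar plates. Compounds screened at a fixed 1000 µg/mL, with fluconazole as positive control. Plates incubated at 26 °C for 72 h, then zones of inhibition measured in mm.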

N#Cc1c(N)c(Cl)c(N2CCCCC2)c(C#N)c1N1CCCCC1
inhibition zone (IZ) [1]: inactive
inhibition zone (IZ) [2]: inactive
inhibition zone (IZ) [3]: inactive
inhibition zone (IZ) [4]: inactive

CCCSc1c(Cl)c(N)c(C#N)c(F)c1C#N
MIC [5]: > 1000 µg/mL
MIC ([6]; ATCC 10231, 24 h): > 500 µg/mL
zone of inhibition at 1000 µg/mL [1]: 8.5 mm
inhibition zone (IZ) [2]: inactive
MIC [7]: 1.6 µg/mL (≈ 5.93 µM)
zone of inhibition at 1000 µg/mL [3]: 7.6 mm
inhibition zone (IZ) [4]: inactive

N#Cc1c(F)c(F)c(F)c(C#N)c1F
inhibition zone (IZ) [1]: inactive
inhibition zone (IZ) [2]: inactive
inhibition zone (IZ) [8]: inactive
inhibition zone (IZ) [3]: inactive
inhibition zone (IZ) [4]: inactive

N#Cc1c(F)c(Cl)c(Nc2ccccc2)c(C#N)c1F
MIC [5]: 125 µg/mL (≈ 432 µM)
MIC ([6]; ATCC 10231, 24 h): 0.5 µg/mL (≈ 1.73 µM)
zone of inhibition at 1000 µg/mL [1]: 13 mm
zone of inhibition at 1000 µg/mL [2]: 7.5 mm
MIC [7]: 3.9 µg/mL (≈ 13.5 µM)
zone of inhibition at 1000 µg/mL [8]: 13.6 mm
zone of inhibition at 1000 µg/mL [3]: 14.6 mm
inhibition zone (IZ) [4]: inactive

N#Cc1c(Sc2ccccc2)c(F)c(Sc2ccccc2)c(C#N)c1Sc1ccccc1
inhibition zone (IZ) [1]: inactive
inhibition zone (IZ) [2]: inactive
inhibition zone (IZ) [8]: inactive
zone of inhibition at 1000 µg/mL [3]: 9.8 mm
inhibition zone (IZ) [4]: inactive

N#Cc1c(N)c(Cl)c(Cl)c(C#N)c1Cl
inhibition zone (IZ) [1]: inactive
inhibition zone (IZ) [2]: inactive
inhibition zone (IZ) [8]: inactive
inhibition zone (IZ) [3]: inactive
inhibition zone (IZ) [4]: inactive

COc1ccc(Nc2c(Cl)c(F)c(C#N)c(F)c2C#N)cc1
inhibition zone (IZ) [1]: inactive
inhibition zone (IZ) [2]: inactive
inhibition zone (IZ) [8]: inactive
zone of inhibition at 1000 µg/mL [3]: 6.8 mm
inhibition zone (IZ) [4]: inactive

COc1ccc(Nc2c(F)c(F)c(C#N)c(F)c2C#N)cc1
MIC [5]: > 1000 µg/mL
MIC [6]: inactive
zone of inhibition at 1000 µg/mL [1]: 8.7 mm
inhibition zone (IZ) [2]: inactive
MIC [7]: 375 µg/mL (≈ 1240 µM)
inhibition zone (IZ) [8]: inactive
zone of inhibition at 1000 µg/mL [3]: 8.6 mm
inhibition zone (IZ) [4]: inactive

N#Cc1c(N)c(Cl)c(F)c(C#N)c1F
MIC [5]: > 1000 µg/mL
MIC ([6]; ATCC 10231, 24 h): 15.6 µg/mL (≈ 73 µM)
zone of inhibition at 1000 µg/mL [1]: 8.6 mm
inhibition zone (IZ) [2]: inactive
MIC [7]: 46.9 µg/mL (≈ 220 µM)
zone of inhibition at 1000 µg/mL [8]: 7.3 mm
zone of inhibition at 1000 µg/mL [3]: 7.4 mm
inhibition zone (IZ) [4]: inactive

N#Cc1c(F)c(Cl)c(Nc2ccc(Cl)cc2)c(C#N)c1F
MIC [5]: 417 µg/mL (≈ 1290 µM)
MIC [6]: inactive
zone of inhibition at 1000 µg/mL [1]: 10.7 mm
zone of inhibition at 1000 µg/mL [2]: 7.6 mm
MIC [7]: 26 µg/mL (≈ 80.2 µM)
inhibition zone (IZ) [8]: inactive
zone of inhibition at 1000 µg/mL [3]: 12.2 mm
inhibition zone (IZ) [4]: inactive

N#Cc1c(Cl)c(Cl)c(Nc2ccccc2)c(C#N)c1Cl
inhibition zone (IZ) [1]: inactive
inhibition zone (IZ) [2]: inactive
zone of inhibition at 1000 µg/mL [8]: 15.3 mm
inhibition zone (IZ) [3]: inactive
inhibition zone (IZ) [4]: inactive

N#Cc1c(F)c(C#N)c(Sc2ccccc2)c(Cl)c1Sc1ccccc1
inhibition zone (IZ) [1]: inactive
inhibition zone (IZ) [2]: inactive
inhibition zone (IZ) [8]: inactive
inhibition zone (IZ) [3]: inactive
inhibition zone (IZ) [4]: inactive

N#Cc1c(Cl)c(Cl)c(NCc2ccccc2)c(C#N)c1Cl
inhibition zone (IZ) [1]: inactive
inhibition zone (IZ) [2]: inactive
inhibition zone (IZ) [8]: inactive
inhibition zone (IZ) [3]: inactive
inhibition zone (IZ) [4]: inactive

CN(C)CCCNc1c(F)c(N)c(C#N)c(F)c1C#N
zone of inhibition at 1000 µg/mL [1]: 7 mm
inhibition zone (IZ) [2]: inactive
zone of inhibition at 1000 µg/mL [3]: 7.1 mm
inhibition zone (IZ) [4]: inactive

CCCSc1c(Cl)c(N)c(C#N)c(SCCC)c1C#N
MIC [5]: > 1000 µg/mL
MIC ([6]; ATCC 10231, 24 h): > 1000 µg/mL
zone of inhibition at 1000 µg/mL [1]: 7.5 mm
inhibition zone (IZ) [2]: inactive
MIC [7]: 250 µg/mL (≈ 767 µM)
inhibition zone (IZ) [3]: inactive
inhibition zone (IZ) [4]: inactive
